Test [1] concerns Rattus norvegicus. The test is described as follows: Compound at a dose of 1 mg/kg was administered orally and evaluated for change in mean arterial blood pressure in renal artery ligated hypertensive rats. Particulars: route oral. Format: functional. In short, it runs like this:
(§1)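 Male CD Sprague-Dawley rats (250-270 g), left renal artery ligated under ketamine (100 mg/kg ip); catheterized for direct recording 2-3 days before test. Single oral gavage, 3-7 rats/group. MAP recorded before and for 16 h after dosing; value is maximal MAP decrease, mean ± SEM; decrease under 15 mmHg counted as no effect.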

Test [2] addresses T1, Type-2 angiotensin II receptor (Rattus norvegicus, UniProt P35351).
T1 sequence (P35351 whole entry): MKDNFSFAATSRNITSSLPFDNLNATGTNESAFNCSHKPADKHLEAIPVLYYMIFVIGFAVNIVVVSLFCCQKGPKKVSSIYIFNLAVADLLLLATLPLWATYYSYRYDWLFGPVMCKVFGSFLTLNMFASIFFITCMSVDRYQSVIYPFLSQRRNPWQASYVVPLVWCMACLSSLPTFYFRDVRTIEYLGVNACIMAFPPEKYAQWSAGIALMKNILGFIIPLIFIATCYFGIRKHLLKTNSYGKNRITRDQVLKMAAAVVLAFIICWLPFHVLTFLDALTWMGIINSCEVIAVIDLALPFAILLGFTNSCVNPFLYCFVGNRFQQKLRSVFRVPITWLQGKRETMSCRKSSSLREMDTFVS
The test is described as follows: In vitro binding affinity against angiotensin-2 (AT-2) receptor in rat adrenal. In short, it runs like this:
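Rat adrenal membranes (25-40 μg protein) in Tris-HCl 50 mM, MgCl2 5 mM, 0.25% BSA, pH 7.2, with 0.2 nM [125I]Sar1-Ile8-AII and drug at 10^-9 to 10^-4 M, 60 min, 25 °C. 20 mM DTT included or omitted to separate AT1 and AT2 binding. Nonspecific binding with 1 μM AII; filtration. IC50 by log-logit, Ki by LIGAND; one experiment in triplicate.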

Test [3] concerns Rattus norvegicus. The test is described as follows: Compound at a dose of 10 mg/kg was administered orally and evaluated for change in systolic arterial blood pressure in renal artery ligated hypertensive rats. Format: functional. Particulars: route oral. In short, it runs like this:
(§2)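 Conscious male CD Sprague-Dawley rats (250-270 g) with left renal artery ligated several days earlier under ketamine. Single oral gavage, 3-8 rats/group. Systolic pressure by indirect tail-cuff sphygmomanometry before and 3 h post-dose; change reported as SAP decrease at 3 h, mean ± SEM.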

Test [4] deals with T2, Type-1 angiotensin II receptor B (Rattus norvegicus, UniProt P29089).
T2 sequence (P29089 whole entry): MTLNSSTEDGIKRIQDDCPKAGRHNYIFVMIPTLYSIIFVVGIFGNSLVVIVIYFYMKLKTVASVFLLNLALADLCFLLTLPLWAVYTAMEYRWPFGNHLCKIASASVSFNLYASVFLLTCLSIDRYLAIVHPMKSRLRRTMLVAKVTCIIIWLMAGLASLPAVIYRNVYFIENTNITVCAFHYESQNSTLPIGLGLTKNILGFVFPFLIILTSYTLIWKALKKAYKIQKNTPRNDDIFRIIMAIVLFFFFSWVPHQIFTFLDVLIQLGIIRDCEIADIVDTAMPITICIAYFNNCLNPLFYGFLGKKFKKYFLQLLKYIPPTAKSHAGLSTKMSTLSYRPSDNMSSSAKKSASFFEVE
The test is described as follows: Displacement of [125I]-Sar1-Ile8-A II from rat adrenal Angiotensin-1 (AT-1) receptor.

Test [5] relates to Rattus norvegicus. The test is described as follows: Change in mean arterial blood pressure in renal artery ligated hypertensive rats, orally dosed at 1 mg/kg. Format: functional. Particulars: route oral. In short, it runs like this:
as §1

Test [6] concerns Rattus norvegicus. The test is described as follows: Change in systolic arterial blood pressure in renal artery ligated hypertensive rats, orally dosed at 10 mg/kg. Format: functional. Particulars: route oral. The gist of the method:
as §2

As to `CCCc1nc(C)n2[nH]c(=O)nc2c1Cc1ccc(-c2ccccc2-c2nnn[nH]2)cc1`, the “Change in blood pressure” value in test [1] is reported as -39.6 mmHg; in test [3] it was -92.2 mmHg. Besides, the Ki in test [2] was found to be 79200 nM; in test [4], 24 nM.

For `CCCc1nc(C)n2c(O)nnc2c1Cc1ccc(-c2ccccc2-c2nn[nH]n2)cc1`, the entries for the “Change in blood pressure” value in test [5] and in test [6] were -44.6 mmHg and -87.5 mmHg, respectively. The Ki in test [4] was 10 nM.

With `CCCc1nc(C)n2nc(C)nc2c1Cc1ccc(-c2ccccc2-c2nn[nH]n2)cc1`, the entries for the “Change in blood pressure” value in test [5] and in test [6] were -17.9 mmHg and -71.8 mmHg, respectively. Further, in test [4], the Ki was determined as 32 nM.

On to `CCCc1nc(C)n2c(=O)n(CC(=O)OCC)nc2c1Cc1ccc(-c2ccccc2-c2nn[nH]n2)cc1`, for which the “Change in blood pressure” value in test [5] was -21.6 mmHg; in test [6], -71.7 mmHg. Besides, the Ki in test [4] came to 12 nM.

As for `CCCc1nc(CC)n2nc(O)nc2c1Cc1ccc(-c2ccccc2-c2nn[nH]n2)cc1`, the “Change in blood pressure” value in test [5] was -46.5 mmHg; in test [6] it was -75.8 mmHg. Also, affinity in test [4] was put at a Ki of 225 nM.

For the molecule `CCCc1nc(C)n2nc(S(=O)(=O)NC)nc2c1Cc1ccc(-c2ccccc2-c2nn[nH]n2)cc1`, the “Change in blood pressure” value in test [5] was -14.1 mmHg; in test [6] it was -37.2 mmHg. Moreover, the Ki in test [4] was 139 nM.

Regarding `CCCc1ncn2nc(O)nc2c1Cc1ccc(-c2ccccc2-c2nn[nH]n2)cc1`, the “Change in blood pressure” value in test [5] is given as -17.9 mmHg; in test [6], -38.3 mmHg. This molecule registered a Ki in test [4] of 46 nM.

With `CCCc1nc(C)n2nc(COC)nc2c1Cc1ccc(-c2ccccc2-c2nn[nH]n2)cc1`, the figures for the “Change in blood pressure” value in test [5] and in test [6] were -13.2 mmHg and -73.1 mmHg, respectively. Besides, the Ki in test [4] turned out to be 15 nM.

Regarding `CCCc1nc(C)n2nc(S(N)(=O)=O)nc2c1Cc1ccc(-c2ccccc2-c2nn[nH]n2)cc1`, the “Change in blood pressure” value is listed as -14.5 mmHg in test [5] and -61.3 mmHg in test [6]. In test [4], the affinity, expressed as Ki, was 11 nM.

A word on the Ki: it is a dissociation constant, usually derived from enzyme kinetics or from competition with a known ligand. A higher Ki goes with lower affinity.

Values taken from ChEMBL document CHEMBL1127592, “Synthesis and SAR studies of novel triazolopyrimidine derivatives as potent, orally active angiotensin II receptor antagonists” (J Med Chem, 1994).
